SIAE primary = blocks human sialic acid acetylesterase; Q9HAT2; SIAE FP-Rh probe binding, fluorescence polarization; inhibition, % at 9.66 µM; hit rate 0.69% among 370,000; AID 1053197;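 active = inhibition above a cutoff: mean of compounds within the control limits plus 3 SD of those, cut at about 17% in these data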;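 also: 0% = plate median of compound wells and 100% = probe without SIAE protein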
pPAFAH inh = inhibitors of human plasma PAF acetylhydrolase (pPAFAH); Q13093; recombinant pPAFAH, FP-rhodamine probe fluorescence polarization; inhibition, % at 3.39 µM; hit rate 1.5% among 330,000; AID 463082;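 active = inhibition above the mean inhibition across the screen plus 3 SD, cut at about 25% in these data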;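 also: inhibitors block binding of the rhodamine activity-based probe so polarization drops; 0% = enzyme with DMSO and 100% = wells lacking pPAFAH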
TCR CD3 inh = human TCR-CD3 binding inhibition; hit rate 0.37% among 360,000; inhibition, % at 9.4 µM; TAMRA-labeled TCR probe fluorescence, biochemical;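 also: recombinant mutant TCR 2C K166C tagged with TAMRA read by polarization; 0% = receptor in buffer alone and 100% = receptor with positive control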
ABHD4 inh = inhibits mouse alpha/beta hydrolase domain 4; Q8VD66; purified mABHD4, FP-Rh probe fluorescence polarization; inhibition, % at 8.92 µM; hit rate 0.54% among 370,000;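 active = inhibition exceeding the mean over every tested compound plus 3 SD, cut at about 30% in these data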;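 also: 0% = plate median of compound wells and 100% = S159A mutant with DMSO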
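Test system: mouse ABHD4 enzyme, wild type. Reagent: FP-Rh fluorescent activity-based probe, added after compound pre-incubation. Timing: pre-incubation 45 min, probe exposure 60 min, at 25 °C. Technique: FP readout, ex 525 nm / em 598 nm. Benchmarks: high control S159A mutant with DMSO, low control median of compound wells.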
HTRA1 inh = inhibitors of human serine peptidase HTRA1. Q92743. recombinant HTRA1, FP-rhodamine activity-based probe, fluorescence polarization. inhibition, % at 5.96 µM. hit rate 0.5% among 340,000; in the data active = inhibition above about 36%;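 also: 0% = enzyme with DMSO and 100% = wells lacking enzyme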
Target sequence (Q92743 whole entry, looked up): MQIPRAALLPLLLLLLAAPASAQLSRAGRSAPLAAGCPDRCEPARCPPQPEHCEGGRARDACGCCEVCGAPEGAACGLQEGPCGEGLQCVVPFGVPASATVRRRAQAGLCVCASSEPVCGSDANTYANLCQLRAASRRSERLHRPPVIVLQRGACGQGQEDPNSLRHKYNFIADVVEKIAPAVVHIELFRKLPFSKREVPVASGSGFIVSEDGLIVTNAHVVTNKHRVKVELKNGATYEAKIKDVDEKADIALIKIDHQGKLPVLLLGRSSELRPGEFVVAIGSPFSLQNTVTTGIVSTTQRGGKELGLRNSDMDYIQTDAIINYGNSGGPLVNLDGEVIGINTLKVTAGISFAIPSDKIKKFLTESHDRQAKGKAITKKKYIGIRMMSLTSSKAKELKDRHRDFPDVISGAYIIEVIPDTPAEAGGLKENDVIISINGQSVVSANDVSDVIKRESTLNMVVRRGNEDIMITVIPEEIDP
BSA TAMRA ctr = BSA probe counter-screen for TCR-CD3 inhibitors; inhibition, % at 9.4 µM; TAMRA-labeled BSA probe fluorescence counterscreen; shares compounds with TCR CD3 inh; hit rate 10% among 1,200; in the data active = inhibition above about 23%;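 also: 0% = buffer low control and 100% = reference high control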
TCR-CD3 inh conf = confirmation of human TCR-CD3 interaction inhibitors. shares compounds with TCR CD3 inh. TAMRA-labeled TCR probe fluorescence binding assay. inhibition, % at 9.4 µM. hit rate 48% among 1,200. AID 652036
Numbers without * were called inactive; x = no result shown. A selection: hits, their analogues and other compounds. The true share with any hit is near 2.3%. Rule as the data show it, unless noted: active = inhibition above about 19%; inactive = the rest.

SMILES	SIAE primary	pPAFAH inh	TCR CD3 inh	ABHD4 inh	HTRA1 inh	BSA TAMRA ctr	TCR-CD3 inh conf
COC(=O)[C@]12C[C@H](CC(=O)N3CCOCC3)C(=O)N(Cc3cccc4ccccc34)C1=C[C@H](C(C)(C)C)O[C@@H]2C	1.4	x	x	-4.8	x	x	x
COc1ccc(OC)c(N2C(=NC(=O)C3CCCCC3)SC3CS(=O)(=O)CC32)c1 (stereo not drawn)	1.6	0.4	41.4*	-0.4	7.5	-1.4	4.3
Cc1ccc(NC(=O)NNC(=O)c2cc3ccccc3cc2O)cc1C	0.5	22.0	20.6*	6.0	20.9	-4.1	16.8
COc1ccc(C(=O)OCCCN(C)C2CN(Cc3cn(Cc4ccccc4F)nn3)S(=O)(=O)C2)cc1OC (stereo not drawn)	-0.6	x	x	-1.8	x	x	x
COc1ccc(NC(=O)CCCNC(=O)Cn2cnc3sc(C)c(C)c3c2=O)c(OC)c1	-2.8	2.6	72.3*	-0.3	7.1	-3.8	0.7
COC(=O)c1c(C)[nH]c(O)c1C=Nc1ccc(C#N)cc1	8.5	7.7	40.8*	9.4	0.9	2.2	5.9
Nc1cccc(-c2c[nH]c3ncc(-c4cccnc4)cc23)c1	x	x	x	x	-3.1	x	x
COc1ccc(NS(=O)(=O)c2cccc(C(=O)NCc3ccccn3)c2)cc1	5.6	22.3	-2.1	-3.8	1.5	x	x
CN(C)c1cccc(/C=C2\CC3(OC(=O)c4ccc(F)cc4)CCCN2C3)c1 (stereo not drawn)	8.4	x	x	6.8	x	x	x
CCN(CC)c1ccc(NC(=O)COc2ccccc2C#N)cc1S(=O)(=O)Nc1ccccc1OC	-26.1	-16.4	21.5*	-43.6	-41.7	1.6	9.2
CCN(CC)Cc1c(O)c(Cl)cc2c3c(c(=O)oc12)CCCC3	-3.2	8.5	22.4*	28.8	-1.0	-4.5	-1.9
COC(=O)C[C@@H]1CC[C@@H]2[C@@H](COc3ccc(NC(=O)c4ccc(F)cc4)cc3C(=O)N2C)O1	-1.3	x	x	7.5	x	x	x
Cc1ccc(Cn2cc(CN3[C@H](c4ccccc4)COc4cc(Br)ccc4S3(=O)=O)nn2)cc1	-5.7	x	x	-44.9	x	x	x
COc1cc(/C=N/NC(=O)c2cc(O)cc(O)c2)ccc1OC(=O)c1ccccc1	-29.3	x	20.5*	-26.7	-28.5	-9.8	25.9*
CC1(C)CC2CC(C)(CN2S(=O)(=O)c2ccc(C(=O)Nc3cccc(S(=O)(=O)N4CCOCC4)c3)cc2)C1 (stereo not drawn)	-92.2	-22.8	35.0*	-84.4	-66.5	5.5	28.5*
Cc1ccc2c(=O)cc(C(F)F)oc2c1	4.6	0.7	23.3*	-0.8	5.9	-3.6	-1.2
Cc1cc(C)cc(C(=O)N/N=C/c2ccoc2)c1	-5.7	8.2	-5.0	-5.7	-7.7	x	x
Cc1onc(-c2ccc(Cl)cc2)c1-c1ccn(S(=O)(=O)c2ccccc2)n1	-4.9	x	x	-23.2	x	x	x
COc1ccc(/C=C/C(=O)NC(=S)NNC(=O)c2cccnc2)cc1OC	1.1	2.9	27.4*	9.8	4.1	-7.4	17.6
C[C@]12c3[nH]c4ccc(Cl)cc4c3CCN1C(=O)[C@@H](CC(=O)NCCN1CCOCC1)C[C@@H]2C(=O)N1CCCCC1	-2.8	2.0	36.5*	4.2	2.9	3.4	1.8
C/C(=C\C(=O)c1ccc(Br)cc1)NNC(=O)c1ccc(O)cc1	0.7	1.8	34.6*	-18.6	31.4	-12.0	26.8*
COc1cc(O)c(/C=N/NC(=O)c2ccncc2)c(OC)c1[N+](=O)[O-]	2.4	7.6	19.2*	14.1	10.1	-0.5	31.4*
COc1cc(OC)cc(C(=O)NNC(=S)NC(=O)c2cccnc2)c1	2.8	2.9	23.5*	7.4	6.2	-2.6	19.7*
COCCNC(=S)N(C)[C@H]1C[C@H]2c3[nH]c4ccccc4c3CCN2C(=O)[C@H]1[C@H](C)O	3.6	x	-3.0	-0.1	x	x	x
COc1cccc(C(=O)NNC(=O)c2ccc3ccccc3c2O)c1	0.7	10.4	40.3*	5.4	7.8	-6.8	35.9*
Cn1nnnc1SCCNS(=O)(=O)c1ccccc1	6.3	7.6	-1.1	-1.2	0.4	x	x
Cc1ccccc1NC(=O)NNC(=O)c1ccc2ccccc2c1O	14.8	5.8	42.6*	25.3	12.1	-8.4	32.5*

Bioassay records: PubChem, The Scripps Research Institute Molecular Screening Center
